Reference: PMC13618202 (ACS chemical biology, 2026)

Experiments:
[1] = biological target: T1, UBA5 (Homo sapiens, UniProt Q9GZZ9); test: AMP-Glo UBA5 UFMylation assay; type: biochemical; conditions: read-out: IC50-UBA5-Glo; UBA5 0.8 μM; UFM1 5 μM; ATP 5 μM
T1 sequence (Q9GZZ9 37-346): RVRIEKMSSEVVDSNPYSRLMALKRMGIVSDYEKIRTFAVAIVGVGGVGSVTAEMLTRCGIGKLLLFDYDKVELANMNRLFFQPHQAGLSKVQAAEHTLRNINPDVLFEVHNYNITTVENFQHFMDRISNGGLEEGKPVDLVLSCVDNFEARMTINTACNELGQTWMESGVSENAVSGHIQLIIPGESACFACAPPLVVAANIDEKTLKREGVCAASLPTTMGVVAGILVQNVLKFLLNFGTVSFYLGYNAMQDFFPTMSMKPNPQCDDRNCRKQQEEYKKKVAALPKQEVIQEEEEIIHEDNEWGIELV

[2] = tested on: UBA5; conditions: read-out: IC50 (UBA5); cited from earlier work
[3] = biological target: T1, UBA5; test: Fluorescence polarization; type: biochemical; conditions: titration
Method in brief: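 UBA5 (1 μM) preincubated 1 h with test compound (0–25 μM), then UFM1 (2.5 μM) and ATP (20 μM) added for 30 min at RT. Transcreener detection reagent (anti-AMP antibody, Alexa Fluor 633 AMP tracer) added for 1.5 h. AMP read as fluorescence polarization. IC50 by curve fitting, triplicate.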

[4] = biological target: T1, UBA5; test: Gel-based UBA5-UFM1 charging assay; type: biochemical; conditions: UBA5 12 μM; UFM1 25 μM; ATP 2 mM; 2 h
Method in brief: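 UBA5 (12 μM) incubated 1 h with test compound (0–100 μM) in 50 mM Bis-Tris pH 6.5, 100 mM NaCl, 10 mM MgCl2. UFM1 (25 μM) and ATP (2 mM) then added for 2 h at 30 °C; zero time points taken before ATP addition. Gel read-out of UBA5–UFM1 thioester, duplicate.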

[5] = tested on: coupling enzymes in the AMP-Glo kit; test: UBA5-free AMP-Glo coupling enzyme assay; type: biochemical; conditions: 3 mM, no UBA5, ATP 5 μM with or without AMP 5 μM
Method in brief: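 Without UBA5: test compound (0–100 μM) incubated 30 min with AMP-Glo kit components and UFM1 (5 μM), then AMP added to a final 5 μM as direct substrate. Luminescence endpoint read at 37 °C with 2 min integration. Normalized to DMSO wells with AMP (100%) and without AMP (0%). Triplicate.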

[6] = tested on: global cellular ubiquitination in HEK293T cells; test: Global cellular ubiquitination; type: cell-based, Human; conditions: compounds 60 μM, TAK-243 125 or 250 nM, 5 h

| IC50 [1] [µM] | inhibition of UBA5 reaction in FP assay [3] | UBA5-UFM1 thioester formation (UFM1 activation) [4] | interference with the AMP-Glo detection system [5] | SMILES | IC50 [2] [µM] | global cellular ubiquitination [6] |
| --- | --- | --- | --- | --- | --- | --- |
| 547 | dose-dependently inhibited the reaction | significantly reduced UFM1 activation | does not significantly interfere | COc1ccc(CNC(=O)CCl)cc1OC [DKM 2-93] | 430 |  |
|  |  |  |  | NS(=O)(=O)OC[C@H]1C[C@@H](Nc2ccnc3cc(-c4cccc(SC(F)(F)F)c4)nn23)[C@H](O)[C@@H]1O [TAK-243] |  | markedly reduced global cellular ubiquitination |
|  |  |  |  | Nc1ncnc2c1ncn2[C@@H]1O[C@H](COS(N)(=O)=O)[C@@H](O)[C@H]1O [adenosine 5’-sulfamate (ADS), adenosine 5’-sulfamate] | 13 |  |
